Experimental data as given in ChEMBL document CHEMBL3407460, “Synthesis of novel thiazole-based 8,9-dihydro-7H-pyrimido[4,5-b][1,4]diazepines as potential antitumor and antifungal agents” (2015).
Converted amounts (≈) assume the structure as drawn.

Tests used:
Type in all cases: functional
Cryptococcus neoformans [1] = experiment: Antifungal activity against Cryptococcus neoformans ATCC 32264 assessed as growth inhibition at 125 ug/ml after 48 hrs by broth microdilution method; conditions: ATCC 32264, 48 h
Procedure, shortened: (§1)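 CLSI M27-A3 broth microdilution in RPMI-1640. Compound stocks were made in DMSO (final at most 1%) and tested at final levels of 250 to 0.98. Inoculum was 1–5 × 10^3 CFU/mL, incubated 48 h at 30 °C in a moist, dark chamber. Growth and sterility control wells were included.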

Candida albicans [2] = experiment: Antifungal activity against Candida albicans ATCC 10231 assessed as growth inhibition at 15.62 ug/ml after 48 hrs by broth microdilution method; conditions: ATCC 10231, 48 h; procedure, shortened: as §1
Candida albicans [3] = experiment: Antifungal activity against Candida albicans ATCC 10231 assessed as growth inhibition at 250 ug/ml after 48 hrs by broth microdilution method; conditions: ATCC 10231, 48 h; procedure, shortened: as §1
Cryptococcus neoformans [4] = experiment: Antifungal activity against Cryptococcus neoformans IM 031631 clinical isolate after 48 hrs by broth microdilution method; conditions: IM 031631, 48 h
Procedure, shortened: (§2)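 Clinical isolates from the Malbrán Institute were grown on Sabouraud-chloramphenicol agar for 48 h at 30 °C, kept on Sabouraud-dextrose agar and subcultured every 15 days. M27-A3 RPMI-1640 microdilution used 1–5 × 10^3 CFU/mL, 48 h at 30 °C, OD405 read, triplicate. Endpoints MIC100, MIC80 and MIC50 were taken from % inhibition dose-response curves.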

Cryptococcus neoformans [5] = experiment: Antifungal activity against Cryptococcus neoformans IM 983040 clinical isolate after 48 hrs by broth microdilution method; conditions: IM 983040, 48 h; procedure, shortened: as §2
Cryptococcus neoformans [6] = experiment: Antifungal activity against Cryptococcus neoformans ATCC 32264 assessed as growth inhibition at 3.9 ug/ml after 48 hrs by broth microdilution method; conditions: ATCC 32264, 48 h; procedure, shortened: as §1
Cryptococcus neoformans [7] = experiment: Antifungal activity against Cryptococcus neoformans ATCC 32264 assessed as growth inhibition at 15.62 ug/ml after 48 hrs by broth microdilution method; conditions: ATCC 32264, 48 h; procedure, shortened: as §1
Candida albicans [8] = experiment: Antifungal activity against Candida albicans ATCC 10231 assessed as growth inhibition at 62.5 ug/ml after 48 hrs by broth microdilution method; conditions: ATCC 10231, 48 h; procedure, shortened: as §1
Cryptococcus neoformans [9] = experiment: Antifungal activity against Cryptococcus neoformans IM 052470 clinical isolate after 48 hrs by broth microdilution method; conditions: IM 052470, 48 h
Procedure, shortened: (§3)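 Clinical isolates from the Malbrán Institute were grown on Sabouraud-chloramphenicol agar for 48 h at 30 °C, kept on Sabouraud-dextrose agar and subcultured every 15 days. Endpoints MIC100, MIC80 and MIC50 were taken from % inhibition dose-response curves.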

Cryptococcus neoformans [10] = experiment: Antifungal activity against Cryptococcus neoformans IM 972751 clinical isolate after 48 hrs by broth microdilution method; conditions: IM 972751, 48 h; procedure, shortened: as §2
Cryptococcus neoformans [11] = experiment: Antifungal activity against Cryptococcus neoformans ATCC 32264 assessed as growth inhibition at 62.5 ug/ml after 48 hrs by broth microdilution method; conditions: ATCC 32264, 48 h; procedure, shortened: as §1
Candida albicans [12] = experiment: Antifungal activity against Candida albicans ATCC 10231 assessed as growth inhibition at 125 ug/ml after 48 hrs by broth microdilution method; conditions: ATCC 10231, 48 h; procedure, shortened: as §1
Cryptococcus neoformans [13] = experiment: Antifungal activity against Cryptococcus neoformans IM 00319 clinical isolate after 48 hrs by broth microdilution method; conditions: IM 00319, 48 h; procedure, shortened: as §3
Cryptococcus neoformans [14] = experiment: Antifungal activity against Cryptococcus neoformans IM 983036 clinical isolate after 48 hrs by broth microdilution method; conditions: IM 983036, 48 h; procedure, shortened: as §2
Candida albicans [15] = experiment: Antifungal activity against Candida albicans ATCC 10231 assessed as growth inhibition at 3.9 ug/ml after 48 hrs by broth microdilution method; conditions: ATCC 10231, 48 h; procedure, shortened: as §1
Cryptococcus neoformans [16] = experiment: Antifungal activity against Cryptococcus neoformans IM 031706 clinical isolate after 48 hrs by broth microdilution method; conditions: IM 031706, 48 h; procedure, shortened: as §3
Candida albicans [17] = experiment: Antifungal activity against Candida albicans ATCC 10231 assessed as growth inhibition at 7.81 ug/ml after 48 hrs by broth microdilution method; conditions: ATCC 10231, 48 h; procedure, shortened: as §1
Cryptococcus neoformans [18] = experiment: Antifungal activity against Cryptococcus neoformans ATCC 32264 assessed as growth inhibition at 31.25 ug/ml after 48 hrs by broth microdilution method; conditions: ATCC 32264, 48 h; procedure, shortened: as §1
Cryptococcus neoformans [19] = experiment: Antifungal activity against Cryptococcus neoformans IM 042074 clinical isolate after 48 hrs by broth microdilution method; conditions: IM 042074, 48 h; procedure, shortened: as §2
Cryptococcus neoformans [20] = experiment: Antifungal activity against Cryptococcus neoformans IM 961951 clinical isolate after 48 hrs by broth microdilution method; conditions: IM 961951, 48 h; procedure, shortened: as §2
Cryptococcus neoformans [21] = experiment: Antifungal activity against Cryptococcus neoformans ATCC 32264 assessed as growth inhibition at 7.81 ug/ml after 48 hrs by broth microdilution method; conditions: ATCC 32264, 48 h; procedure, shortened: as §1
Candida albicans [22] = experiment: Antifungal activity against Candida albicans ATCC 10231 assessed as growth inhibition at 31.25 ug/ml after 48 hrs by broth microdilution method; conditions: ATCC 10231, 48 h; procedure, shortened: as §1
Cryptococcus neoformans [23] = experiment: Antifungal activity against Cryptococcus neoformans ATCC 32264 after 48 hrs by broth microdilution method; conditions: ATCC 32264, 48 h
Cryptococcus neoformans [24] = experiment: Antifungal activity against Cryptococcus neoformans IM 972724 clinical isolate after 48 hrs by broth microdilution method; conditions: IM 972724, 48 h; procedure, shortened: as §2
Cryptococcus neoformans [25] = experiment: Antifungal activity against Cryptococcus neoformans ATCC 32264 assessed as growth inhibition at 250 ug/ml after 48 hrs by broth microdilution method; conditions: ATCC 32264, 48 h; procedure, shortened: as §1

For `Nc1nc(N)c2c(n1)NC(c1sc(Cl)nc1Cl)CC(c1ccc(Cl)cc1)=N2` (stereo not drawn), the inhibition at 125 µg/mL (Cryptococcus neoformans [1]) was 58.2%, the inhibition at 15.62 µg/mL (Candida albicans [2]) was 100% and the inhibition at 250 µg/mL (Candida albicans [3]) was 100%. The MFC (Cryptococcus neoformans [4]) was 62.5 µg/mL (≈ 142 µM), the MIC50 (Cryptococcus neoformans [4]) was 7.8 µg/mL (≈ 17.7 µM) and the MIC80 (Cryptococcus neoformans [4]) was 15.6 µg/mL (≈ 35.4 µM). The MIC (Cryptococcus neoformans [4]; read-out: MIC100) was 31.2 µg/mL (≈ 70.8 µM), the MFC (Cryptococcus neoformans [5]) was 62.5 µg/mL (≈ 142 µM) and the MIC50 (Cryptococcus neoformans [5]) was 31.2 µg/mL (≈ 70.8 µM). The MIC80 (Cryptococcus neoformans [5]) was 31.2 µg/mL (≈ 70.8 µM), the MIC (Cryptococcus neoformans [5]; read-out: MIC100) was 31.2 µg/mL (≈ 70.8 µM) and the inhibition at 3.9 µg/mL (Cryptococcus neoformans [6]) was 0%. It also gave an inhibition at 15.62 µg/mL (Cryptococcus neoformans [7]) of 13.1%, an inhibition at 62.5 µg/mL (Candida albicans [8]) of 100% and an MFC (Cryptococcus neoformans [9]) of 62.5 µg/mL (≈ 142 µM). It also gave an MIC50 (Cryptococcus neoformans [9]) of 15.6 µg/mL (≈ 35.4 µM), an MIC80 (Cryptococcus neoformans [9]) of 31.2 µg/mL (≈ 70.9 µM) and an MIC (Cryptococcus neoformans [9]; read-out: MIC100) of 62.5 µg/mL (≈ 142 µM). For the same compound, the MFC (Cryptococcus neoformans [10]) was 62.5 µg/mL (≈ 142 µM), the MIC50 (Cryptococcus neoformans [10]) was 31.2 µg/mL (≈ 70.8 µM) and the MIC80 (Cryptococcus neoformans [10]) was 31.2 µg/mL (≈ 70.8 µM). The MIC (Cryptococcus neoformans [10]; read-out: MIC100) was 62.5 µg/mL (≈ 142 µM), the inhibition at 62.5 µg/mL (Cryptococcus neoformans [11]) was 40.5% and the inhibition at 125 µg/mL (Candida albicans [12]) was 100%. For the same compound, the MFC (Cryptococcus neoformans [13]) was 31.2 µg/mL (≈ 70.8 µM), the MIC50 (Cryptococcus neoformans [13]) was 7.8 µg/mL (≈ 17.7 µM) and the MIC80 (Cryptococcus neoformans [13]) was 15.6 µg/mL (≈ 35.4 µM). It also gave an MIC (Cryptococcus neoformans [13]; read-out: MIC100) of 15.6 µg/mL (≈ 35.4 µM), an MFC (Cryptococcus neoformans [14]) of 31.2 µg/mL (≈ 70.8 µM) and an MIC50 (Cryptococcus neoformans [14]) of 15.6 µg/mL (≈ 35.4 µM). The MIC80 (Cryptococcus neoformans [14]) was 15.6 µg/mL (≈ 35.4 µM), the MIC (Cryptococcus neoformans [14]; read-out: MIC100) was 31.2 µg/mL (≈ 70.8 µM) and the inhibition at 3.9 µg/mL (Candida albicans [15]) was 22.2%. It also gave an MFC (Cryptococcus neoformans [16]) of 62.5 µg/mL (≈ 142 µM), an MIC50 (Cryptococcus neoformans [16]) of 7.8 µg/mL (≈ 17.7 µM) and an MIC80 (Cryptococcus neoformans [16]) of 31.2 µg/mL (≈ 70.8 µM). For the same compound, the MIC (Cryptococcus neoformans [16]; read-out: MIC100) was 62.5 µg/mL (≈ 142 µM), the inhibition at 7.81 µg/mL (Candida albicans [17]) was 48.3% and the inhibition at 31.25 µg/mL (Cryptococcus neoformans [18]) was 30.5%. It also gave an MFC (Cryptococcus neoformans [19]) of 62.5 µg/mL (≈ 142 µM), an MIC50 (Cryptococcus neoformans [19]) of 15.6 µg/mL (≈ 35.4 µM) and an MIC80 (Cryptococcus neoformans [19]) of 31.2 µg/mL (≈ 70.8 µM). The MIC (Cryptococcus neoformans [19]; read-out: MIC100) was 31.2 µg/mL (≈ 70.8 µM), the MFC (Cryptococcus neoformans [20]) was 62.5 µg/mL (≈ 142 µM) and the MIC50 (Cryptococcus neoformans [20]) was 7.8 µg/mL (≈ 17.7 µM). For the same compound, the MIC80 (Cryptococcus neoformans [20]) was 15.6 µg/mL (≈ 35.4 µM), the MIC (Cryptococcus neoformans [20]; read-out: MIC100) was 15.6 µg/mL (≈ 35.4 µM) and the inhibition at 7.81 µg/mL (Cryptococcus neoformans [21]) was 3.56%. The inhibition at 31.25 µg/mL (Candida albicans [22]) was 100%, the MFC (Cryptococcus neoformans [23]) was 31.2 µg/mL (≈ 70.8 µM) and the MIC50 (Cryptococcus neoformans [23]) was 7.8 µg/mL (≈ 17.7 µM). It also gave an MIC80 (Cryptococcus neoformans [23]) of 15.6 µg/mL (≈ 35.4 µM), an MIC (Cryptococcus neoformans [23]; read-out: MIC100) of 15.6 µg/mL (≈ 35.4 µM) and an MFC (Cryptococcus neoformans [24]) of 31.2 µg/mL (≈ 70.8 µM). The MIC50 (Cryptococcus neoformans [24]) was 7.8 µg/mL (≈ 17.7 µM), the MIC80 (Cryptococcus neoformans [24]) was 15.6 µg/mL (≈ 35.4 µM) and the MIC (Cryptococcus neoformans [24]; read-out: MIC100) was 15.6 µg/mL (≈ 35.4 µM). The inhibition at 250 µg/mL (Cryptococcus neoformans [25]) was 78.7%.
